Test results from ChEMBL document CHEMBL1155222, “Synthesis and anticancer activity of N-bis(trifluoromethyl)alkyl-N'-thiazolyl and N-bis(trifluoromethyl)alkyl-N'-benzothiazolyl ureas” (2009).

What was measured:
Type in all cases: functional
CCRF-CEM = test: Anticancer activity against human CCRF-CEM cells after 48 hrs by sulforhodamine B assay
How it was run: (§1)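 NCI 60-cell-line screen. Cells grown in RPMI 1640 with 5% FBS and 2 mM L-glutamine, plated at 5000–40,000 cells/well, and preincubated 24 h at 37 °C under 5% CO2. Compounds were taken from DMSO stocks and tested at five final concentrations, 10^-4 to 10^-8 M, for 48 h. Cells were TCA-fixed, stained with 0.4% SRB, and read at 515 nm. GI50, TGI and LC50 were derived as log molar values.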

K562 = test: Anticancer activity against human K562 cells after 48 hrs by sulforhodamine B assay; details: K562, 48 h; how it was run: as §1
MOLT-4 = test: Anticancer activity against human MOLT4 cells after 48 hrs by sulforhodamine B assay; details: MOLT-4, 48 h; how it was run: as §1
SR = test: Anticancer activity against human SR cells after 48 hrs by sulforhodamine B assay
How it was run: (§2)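 NCI 60-cell-line panel; cells grown in RPMI 1640 with 5% FBS and 2 mM L-glutamine, plated at 5000–40,000 cells/well and preincubated 24 h at 37 °C, 5% CO2. Compounds came from DMSO stocks diluted in medium with gentamicin and were tested at five final concentrations, 10^-4 to 10^-8 M, for 48 h. Cells were fixed with TCA, stained with SRB and read at 515 nm. GI50, TGI and LC50 were derived as log molar values.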

A549 = test: Anticancer activity against human A549 cells after 48 hrs by sulforhodamine B assay; details: A549, 48 h; how it was run: as §1
EKVX = test: Anticancer activity against human EKVX cells after 48 hrs by sulforhodamine B assay; how it was run: as §1
HOP-62 = test: Anticancer activity against human HOP62 cells after 48 hrs by sulforhodamine B assay; details: HOP-62, 48 h; how it was run: as §1
NCI-H226 = test: Anticancer activity against human NCI-H226 cells after 48 hrs by sulforhodamine B assay; details: NCI-H226, 48 h; how it was run: as §1
NCI-H322M = test: Anticancer activity against human NCI-H322M cells after 48 hrs by sulforhodamine B assay; how it was run: as §1
NCI-H460 = test: Anticancer activity against human NCI-H460 cells after 48 hrs by sulforhodamine B assay; details: NCI-H460, 48 h; how it was run: as §1
NCI-H522 = test: Anticancer activity against human NCI-H522 cells after 48 hrs by sulforhodamine B assay; details: NCI-H522, 48 h; how it was run: as §1
COLO 205 = test: Anticancer activity against human COLO205 cells after 48 hrs by sulforhodamine B assay; details: COLO 205, 48 h; how it was run: as §1
HCT-116 = test: Anticancer activity against human HCT116 cells after 48 hrs by sulforhodamine B assay; details: HCT-116, 48 h; how it was run: as §1
HCT-15 = test: Anticancer activity against human HCT15 cells after 48 hrs by sulforhodamine B assay; details: HCT-15, 48 h; how it was run: as §1
HT-29 = test: Anticancer activity against human HT-29 cells after 48 hrs by sulforhodamine B assay; details: HT-29, 48 h; how it was run: as §1
KM12 = test: Anticancer activity against human KM12 cells after 48 hrs by sulforhodamine B assay; details: KM12, 48 h; how it was run: as §1
SF-268 = test: Anticancer activity against human SF268 cells after 48 hrs by sulforhodamine B assay; details: SF-268, 48 h; how it was run: as §1
SF-295 = test: Anticancer activity against human SF295 cells after 48 hrs by sulforhodamine B assay; details: SF-295, 48 h; how it was run: as §1
SF-539 = test: Anticancer activity against human SF539 cells after 48 hrs by sulforhodamine B assay; details: SF-539, 48 h; how it was run: as §1
U-251 = test: Anticancer activity against human U251 cells after 48 hrs by sulforhodamine B assay; details: U-251, 48 h; how it was run: as §2
LOX IMVI = test: Anticancer activity against human LOXIMVI cells after 48 hrs by sulforhodamine B assay; how it was run: as §1
Malme-3M = test: Anticancer activity against human MALME-3M cells after 48 hrs by sulforhodamine B assay; how it was run: as §1
M14 = test: Anticancer activity against human M14 cells after 48 hrs by sulforhodamine B assay; details: M14, 48 h; how it was run: as §1
SK-MEL-2 = test: Anticancer activity against human SK-MEL-2 cells after 48 hrs by sulforhodamine B assay; details: SK-MEL-2, 48 h; how it was run: as §1
SK-MEL-28 = test: Anticancer activity against human SK-MEL-28 cells after 48 hrs by sulforhodamine B assay; details: SK-MEL-28, 48 h; how it was run: as §1
UACC-257 = test: Anticancer activity against human UACC257 cells after 48 hrs by sulforhodamine B assay; details: UACC-257, 48 h; how it was run: as §2
UACC-62 = test: Anticancer activity against human UACC62 cells after 48 hrs by sulforhodamine B assay; details: UACC-62, 48 h; how it was run: as §2
IGROV-1 = test: Anticancer activity against human IGROV1 cells after 48 hrs by sulforhodamine B assay; details: IGROV-1, 48 h; how it was run: as §1
OVCAR-3 = test: Anticancer activity against human OVCAR-3 cells after 48 hrs by sulforhodamine B assay; details: OVCAR-3, 48 h; how it was run: as §1
OVCAR-5 = test: Anticancer activity against human OVCAR5 cells after 48 hrs by sulforhodamine B assay; details: OVCAR-5, 48 h; how it was run: as §1
OVCAR-8 = test: Anticancer activity against human OVCAR8 cells after 48 hrs by sulforhodamine B assay; details: OVCAR-8, 48 h; how it was run: as §1
786-0 = test: Anticancer activity against human 786-0 cells after 48 hrs by sulforhodamine B assay; details: 786-0, 48 h; how it was run: as §1
A498 = test: Anticancer activity against human A498 cells after 48 hrs by sulforhodamine B assay; details: A498, 48 h; how it was run: as §1
ACHN = test: Anticancer activity against human ACHN cells after 48 hrs by sulforhodamine B assay; how it was run: as §1
CAKI-1 = test: Anticancer activity against human Caki1 cells after 48 hrs by sulforhodamine B assay; details: CAKI-1, 48 h; how it was run: as §1
RXF 393 = test: Anticancer activity against human RXF393 cells after 48 hrs by sulforhodamine B assay; details: RXF 393, 48 h; how it was run: as §1
SN12C = test: Anticancer activity against human SN12C cells after 48 hrs by sulforhodamine B assay; how it was run: as §2
TK-10 = test: Anticancer activity against human TK10 cells after 48 hrs by sulforhodamine B assay; details: TK-10, 48 h; how it was run: as §2
UO-31 = test: Anticancer activity against human UO31 cells after 48 hrs by sulforhodamine B assay; details: UO-31, 48 h; how it was run: as §2
PC-3 = test: Anticancer activity against human PC3 cells after 48 hrs by sulforhodamine B assay; details: PC-3, 48 h; how it was run: as §1
DU-145 = test: Anticancer activity against human DU145 cells after 48 hrs by sulforhodamine B assay; details: DU-145, 48 h; how it was run: as §1
MDA-MB-231 = test: Anticancer activity against human MDA-MB-231 cells after 48 hrs by sulforhodamine B assay; details: MDA-MB-231, 48 h; how it was run: as §1
MDA-MB-435 = test: Anticancer activity against human MDA-MB-435 cells after 48 hrs by sulforhodamine B assay; details: MDA-MB-435, 48 h; how it was run: as §1
MDA-N = test: Anticancer activity against human MDA-N cells after 48 hrs by sulforhodamine B assay; how it was run: as §1
T47D = test: Anticancer activity against human T47D cells after 48 hrs by sulforhodamine B assay; how it was run: as §2

CCC(NC(=O)Nc1nc2ccccc2s1)(C(F)(F)F)C(F)(F)F
GI50 (CCRF-CEM): 23.4 µM
GI50 (K562): 23.4 µM
GI50 (MOLT-4): 29.5 µM
GI50 (SR): 17 µM
GI50 (A549): 15.8 µM
GI50 (EKVX): 17 µM
GI50 (HOP-62): 17.8 µM
GI50 (NCI-H226): 15.8 µM
GI50 (NCI-H322M): 25.7 µM
GI50 (NCI-H460): 21.4 µM
GI50 (NCI-H522): 17 µM
GI50 (COLO 205): 16.2 µM
GI50 (HCT-116): 18.2 µM
GI50 (HCT-15): 17.8 µM
GI50 (HT-29): 19.5 µM
GI50 (KM12): 20.4 µM
GI50 (SF-268): 17 µM
GI50 (SF-295): 17 µM
GI50 (SF-539): 18.2 µM
GI50 (U-251): 17.4 µM
GI50 (LOX IMVI): 18.2 µM
GI50 (Malme-3M): 15.5 µM
GI50 (M14): 18.6 µM
GI50 (SK-MEL-2): 15.8 µM
GI50 (SK-MEL-28): 17.8 µM
GI50 (UACC-257): 20 µM
GI50 (UACC-62): 15.5 µM
GI50 (IGROV-1): 17 µM
GI50 (OVCAR-3): 16.6 µM
GI50 (OVCAR-5): 19.5 µM
GI50 (OVCAR-8): 18.2 µM
GI50 (786-0): 20 µM
GI50 (A498): 13.5 µM
GI50 (ACHN): 18.2 µM
GI50 (CAKI-1): 19.1 µM
GI50 (RXF 393): 17.4 µM
GI50 (SN12C): 16.2 µM
GI50 (TK-10): 21.9 µM
GI50 (UO-31): 4.68 µM
GI50 (PC-3): 18.2 µM
GI50 (DU-145): 18.6 µM
GI50 (MDA-MB-231): 16.2 µM
GI50 (MDA-MB-435): 20 µM
GI50 (MDA-N): 18.6 µM
GI50 (T47D): 15.5 µM

CCC(NC(=O)Nc1nccs1)(C(F)(F)F)C(F)(F)F
GI50 (CCRF-CEM): 19.5 µM
GI50 (K562): 34.7 µM
GI50 (MOLT-4): 30.9 µM
GI50 (SR): 30.2 µM
GI50 (A549): 44.7 µM
GI50 (EKVX): 35.5 µM
GI50 (HOP-62): > 100 µM
GI50 (NCI-H226): 70.8 µM
GI50 (NCI-H322M): > 100 µM
GI50 (NCI-H460): 38.9 µM
GI50 (NCI-H522): 38 µM
GI50 (COLO 205): 74.1 µM
GI50 (HCT-116): 46.8 µM
GI50 (HCT-15): 53.7 µM
GI50 (HT-29): 41.7 µM
GI50 (KM12): 46.8 µM
GI50 (SF-268): 60.3 µM
GI50 (SF-295): 52.5 µM
GI50 (SF-539): > 100 µM
GI50 (U-251): 40.7 µM
GI50 (LOX IMVI): 72.4 µM
GI50 (Malme-3M): 58.9 µM
GI50 (M14): 38 µM
GI50 (SK-MEL-2): 20 µM
GI50 (SK-MEL-28): 72.4 µM
GI50 (UACC-257): 32.4 µM
GI50 (UACC-62): 40.7 µM
GI50 (IGROV-1): > 100 µM
GI50 (OVCAR-3): 61.7 µM
GI50 (OVCAR-5): > 100 µM
GI50 (OVCAR-8): 53.7 µM
GI50 (786-0): > 100 µM
GI50 (A498): 46.8 µM
GI50 (ACHN): 61.7 µM
GI50 (CAKI-1): 83.2 µM
GI50 (RXF 393): 83.2 µM
GI50 (SN12C): 55 µM
GI50 (TK-10): 31.6 µM
GI50 (UO-31): 95.5 µM
GI50 (PC-3): 0.0794 µM
GI50 (DU-145): 69.2 µM
GI50 (MDA-MB-231): 85.1 µM
GI50 (MDA-MB-435): 61.7 µM
GI50 (MDA-N): 60.3 µM
GI50 (T47D): 38.9 µM
